Source: ChEMBL document CHEMBL4715737, “New 1,3-thiazole derivatives and their biological and ultrastructural effects on Trypanosoma cruzi” (Eur J Med Chem, 2016)
The source made the active and inactive calls. The rule behind the calls is not given here.

What was measured:
[1] = Cytotoxicity against BALB/c mouse splenocyte incubated for 24 hrs by [3H]-thymidine incorporation based counter beta irradiation method; format: cell-based; settings: splenocytes
Summary of the method: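 BALB/c splenocytes, 5 × 10^6 cells/well in RPMI-1640 + 10% inactivated FBS. Compounds from 10 mg/mL DMSO stock, serially diluted to […] (units as printed), in triplicate. Saponin 0.1 mg/mL positive control; medium + DMSO negative (=100%). 3H-thymidine 1.0 added, 24 h at 37 °C, 5% CO2, beta counting; highest concentration giving >90% incorporation taken as non-toxic.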

Trypanosoma cruzi [2] = assay: Antiparasitic activity against Trypanosoma cruzi Y strain trypomastigotes assessed as reduction in parasite viability after 24 hrs by Neubauer chamber counting method; format: functional, organism-based
Summary of the method: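 Y strain trypomastigotes collected from Vero cell supernatant, plated at 4 × 10^5 per well, treated in triplicate for 24 h at 37 °C, 5% CO2; benznidazole positive control. Motile (viable) parasites counted in Neubauer chamber, untreated wells = 100%. IC50 by nonlinear regression from at least seven concentrations.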

[3] = biological target: Cruzipain (Trypanosoma cruzi) (UniProt P25779); assay: Inhibition of recombinant Trypanosoma cruzi cruzain at 300 uM using Z-FR-AMC as substrate and measured at 12 sec interval for 5 mins by fluorimetric analysis relative to control
Sequence of Cruzipain (Trypanosoma cruzi) (P25779 123-467 limits assumed): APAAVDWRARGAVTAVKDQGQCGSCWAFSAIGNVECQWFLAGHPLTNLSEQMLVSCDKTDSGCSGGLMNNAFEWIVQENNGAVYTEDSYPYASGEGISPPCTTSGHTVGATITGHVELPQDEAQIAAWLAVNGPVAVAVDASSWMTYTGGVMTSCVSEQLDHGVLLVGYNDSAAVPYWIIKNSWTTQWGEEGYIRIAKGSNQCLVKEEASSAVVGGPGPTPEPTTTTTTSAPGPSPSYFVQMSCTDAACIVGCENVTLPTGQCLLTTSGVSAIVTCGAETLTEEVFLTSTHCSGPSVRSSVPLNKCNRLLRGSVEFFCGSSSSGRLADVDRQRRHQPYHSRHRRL
Summary of the method: (§1)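 Cruzain (1 nM) in 0.1 M sodium acetate pH 5.5, 0.01% Triton X-100, 1 mM β-mercaptoethanol, substrate Z-FR-AMC, no pre-incubation. Fluorescence read at 25 °C every 12 s for 5 min; rates from initial velocities versus DMSO control. Screened at 300, 200 or 100 (solubility-limited). Where inhibition exceeded 80%, IC50 came from seven concentrations by four-parameter variable-slope regression. At least two independent experiments, each in triplicate.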

[4] = Selectivity index, ratio of >90% maximum non-toxic concentration for BALB/c mouse splenocyte to IC50 for Trypanosoma cruzi Y strain trypomastigotes; format: toxicity; settings: splenocytes, read-out: Selectivity Index
Summary of the method: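 SI computed as highest non-toxic splenocyte concentration (>90% 3H-thymidine incorporation, 24 h) divided by trypomastigote IC50 (24 h, Neubauer motility count).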

[5] = biological target: Cruzipain (Trypanosoma cruzi) (UniProt P25779); assay: Inhibition of recombinant Trypanosoma cruzi cruzain at 200 uM using Z-FR-AMC as substrate and measured at 12 sec interval for 5 mins by fluorimetric analysis relative to control; summary of the method: as §1
Cruzipain = Cruzipain (Trypanosoma cruzi, UniProt P25779); assay: Inhibition of recombinant Trypanosoma cruzi cruzain using Z-FR-AMC as substrate and measured at 12 sec interval for 5 mins by fluorimetric analysis
Sequence of Cruzipain (P25779 whole entry): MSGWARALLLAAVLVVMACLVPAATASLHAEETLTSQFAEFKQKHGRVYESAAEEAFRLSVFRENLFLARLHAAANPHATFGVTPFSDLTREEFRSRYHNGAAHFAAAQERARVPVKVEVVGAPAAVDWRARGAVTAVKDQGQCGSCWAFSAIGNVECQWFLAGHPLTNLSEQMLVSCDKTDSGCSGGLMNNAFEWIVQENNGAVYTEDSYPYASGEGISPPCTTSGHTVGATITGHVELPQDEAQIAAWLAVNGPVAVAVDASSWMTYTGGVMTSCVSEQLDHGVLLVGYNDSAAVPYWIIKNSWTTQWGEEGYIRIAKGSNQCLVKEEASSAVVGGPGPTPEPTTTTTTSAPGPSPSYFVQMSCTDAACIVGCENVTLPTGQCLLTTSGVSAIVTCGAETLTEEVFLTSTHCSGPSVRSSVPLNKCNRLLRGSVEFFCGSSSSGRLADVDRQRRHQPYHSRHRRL
Summary of the method: as §1, with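 “(solubility-limited).” for “(solubility-limited). Where inhibition exceeded 80%, IC50 came from seven concentrations by four-parameter variable-slope regression.”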

Trypanosoma cruzi [6] = assay: Induction of morphological changes in Trypanosoma cruzi trypomastigotes assessed as abnormal chromatin condensation at 3.4 to 6.8 uM after 24 hrs by TEM analysis; format: functional, organism-based; settings: dose 3.4-6.8 µM
Summary of the method: (§2)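 Trypomastigotes cultured 24 h in RPMI 1640 pH 7.5 with 20 mM HEPES, 10% FBS, penicillin/streptomycin plus compound at 3.4 and 6.8. Parasites washed in PBS and fixed in 2.5% glutaraldehyde/4% formaldehyde in 0.1 M cacodylate pH 6.8, then postfixed in 2% OsO4. SEM samples were ethanol-dehydrated, critical-point dried and gold-coated. TEM samples were acetone-dehydrated, epon-embedded and stained with uranyl acetate/lead citrate. Untreated controls were included.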

Trypanosoma cruzi [7] = assay: Induction of morphological changes in Trypanosoma cruzi trypomastigotes assessed as contortion of parasite body and alteration in morphology and size of flagellum at 6.8 uM after 24 hrs by SEM analysis; format: functional, organism-based; summary of the method: as §2
Trypanosoma cruzi [8] = assay: Induction of morphological changes in Trypanosoma cruzi trypomastigotes assessed as contortion of parasite body with presence of blebs in flagellum and parasite body at 3.4 uM after 24 hrs by SEM analysis; format: functional, organism-based; summary of the method: as §2
Trypanosoma cruzi [9] = assay: Induction of morphological changes in Trypanosoma cruzi trypomastigotes assessed as formation of membrane blebs at 3.4 to 6.8 uM after 24 hrs by TEM analysis; format: functional, organism-based; settings: dose 3.4-6.8 µM; summary of the method: as §2
Trypanosoma cruzi [10] = assay: Induction of morphological changes in Trypanosoma cruzi trypomastigotes assessed as mitochondrial swelling at 3.4 to 6.8 uM after 24 hrs by TEM analysis; format: functional, organism-based; settings: dose 3.4-6.8 µM; summary of the method: as §2
Trypanosoma cruzi [11] = assay: Induction of morphological changes in Trypanosoma cruzi trypomastigotes assessed as cytoplasmic vacuolization at 6.8 uM after 24 hrs by TEM analysis; format: functional, organism-based; summary of the method: as §2
Trypanosoma cruzi [12] = assay: Induction of morphological changes in Trypanosoma cruzi trypomastigotes assessed as membrane projections at 3.4 uM after 24 hrs by TEM analysis; format: functional, organism-based; summary of the method: as §2
Trypanosoma cruzi [13] = assay: Induction of cytoplasmic vacuolization, irreversible lesions and changes in parasitic morphology in Trypanosoma cruzi trypomastigotes after 24 hrs by TEM analysis; format: functional; settings: dose 3.4-6.8 µM; summary of the method: as §2
Trypanosoma cruzi [14] = assay: Induction of morphological changes in Trypanosoma cruzi trypomastigotes assessed as alteration in reservosomes at 3.4 to 6.8 uM after 24 hrs by TEM analysis; format: functional, organism-based; settings: dose 3.4-6.8 µM; summary of the method: as §2

| Compound | MNTC at 24 h [1] [µM] | IC50 (Trypanosoma cruzi [2]) [µM] | inhibition [3] [%] | selectivity ratio [4] | IC50 (Cruzipain) [µM] | also measured |
| --- | --- | --- | --- | --- | --- | --- |
| CC/C(=N\Nc1nc(-c2ccc(-c3ccccc3)cc2)cs1)c1cccc(Br)c1 | > 216 | 3.35 | 18.1 | > 64.5 |  |  |
| CC/C(=N\N=C(/S)Nc1ccccc1)c1cccc(Br)c1 | 138 | 13.3 |  | 10.4 |  | inhibition [5]: 49.5% |
| CC/C(=N\Nc1nc(-c2ccc(Br)cc2)c(C)s1)c1cccc(Br)c1 | 20.9 | 5.8 | 100 | 3.6 | 3.8 |  |
| O=C(Cn1ccnc1[N+](=O)[O-])NCc1ccccc1 [BENZNIDAZOLE] |  |  |  | 15.4 |  |  |
| CC/C(=N\Nc1nc(-c2ccc(Cl)cc2Cl)cs1)c1cccc(Br)c1 | 54.9 | 59.2 | 99.7 | 0.9 | 15.1 |  |
| CC/C(=N\N=C(/S)NC)c1cccc(Br)c1 | 33.3 | 36.3 |  | 0.9 |  | inhibition [5]: 11.7% |
| CC/C(=N\Nc1nc(-c2ccc(OC)cc2)cs1)c1cccc(Br)c1 | 120 | 3.84 | 72 | 31.3 |  | Activity (Trypanosoma cruzi [6]): Active; Activity (Trypanosoma cruzi [7]): Active; Activity (Trypanosoma cruzi [8]): Active; Activity (Trypanosoma cruzi [9]): Active; Activity (Trypanosoma cruzi [10]): Active; Activity (Trypanosoma cruzi [11]): Active; Activity (Trypanosoma cruzi [12]): Active; Activity (Trypanosoma cruzi [13]): Dose-dependent effect; Activity (Trypanosoma cruzi [14]): Active |
| CC/C(=N\Nc1nc(-c2ccc([N+](=O)[O-])cc2)cs1)c1cccc(Br)c1 | > 232 | 60 | 68.9 | > 3.9 |  |  |
| CC/C(=N\Nc1nc(-c2ccc(C)cc2)cs1)c1cccc(Br)c1 | 125 | 16.6 | 97.7 | 7.5 | 19.2 |  |
| CC/C(=N\Nc1nc(-c2ccc(Cl)cc2)cs1)c1cccc(Br)c1 | 119 | 140 | 90.4 | 0.8 | 32.7 |  |
| CC/C(=N\Nc1nc(-c2ccccc2)cs1)c1cccc(Br)c1 | 64.7 | 5.51 | 80.7 | 11.7 | 44.6 |  |
| CC/C(=N\N=c1/scc(-c2ccc(OC)cc2)n1C)c1cccc(Br)c1 | 58.1 | 76.6 |  | 0.7 |  | inhibition [5]: 33.1% |
| CC/C(=N\Nc1nc(-c2ccccc2)c(C)s1)c1cccc(Br)c1 | 12.5 | 4.79 | 99.5 | 2.6 | 0.51 |  |
| CC/C(=N\Nc1nc(-c2ccc(Cl)c(Cl)c2)cs1)c1cccc(Br)c1 | 54.9 | 130 | 86.8 | 0.4 | 11.3 |  |
| CC/C(=N\Nc1nc(-c2ccc3ccccc3c2)cs1)c1cccc(Br)c1 | > 229 | 51 | 88.2 | > 4.5 | 9.5 |  |
| CC/C(=N\N=c1/scc(-c2ccccc2)n1-c1ccccc1)c1cccc(Br)c1 | 50.8 | 53.1 |  | 0.9 |  |  |
| CC/C(=N\Nc1nc(-c2ccc(F)cc2)cs1)c1cccc(Br)c1 | 124 | 146 | 95.8 | 0.8 | 16.5 |  |
| CC/C(=N\NC(N)=S)c1cccc(Br)c1 | 34.9 | 2.41 |  |  |  |  |
| CC/C(=N\Nc1nc(-c2cccc([N+](=O)[O-])c2)cs1)c1cccc(Br)c1 | 23.2 | 15.1 | 85.3 | 1.5 | 14.6 |  |
